Columns and labels:
[1] = test system: BXPC-3; assay: Cell cycle arrest in human BxPC3 cells assessed as accumulation at sub G1 phase at 5 uM after 24 hrs using propidium iodide staining by FACS analysis (reference value: 9 %); format: functional
In short: (§1)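 Cells were plated 24 h before treatment and exposed for 24 h at final 0.5, 5, 15 and 50 μM in 0.5% DMSO, against vehicle-treated controls. Cells were then trypsinised and fixed in cold ethanol for 3 h at 4 °C. They were stained in a mix of RNase (200 μg/mL) and PI (1 mg/mL) for 45 min at room temperature in the dark. Flow cytometry used 488 nm excitation and 10 000 gated cells. Phase percentages were assigned from DNA content.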

[2] = test system: MIA PaCa-2; assay: Growth inhibition of human MIAPaCa2 cells after 48 hrs by SRB assay; format: functional; conditions: MIA PaCa-2, 48 h
In short: (§2)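 Cells grown in RPMI 1640 with 5% heat-inactivated FCS, 2 mM L-glutamine and antibiotics, 37 °C, 5% CO2. Seeded at 3500–30000 cells/well and left 24 h before dosing. DMSO solutions added at 10-fold dilutions from 100 to 0.01 μM for 48 h. Cells TCA-fixed and SRB-stained, absorbance read at 540 nm; GI50 derived against the time-zero plate.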

[3] = test system: U-251; assay: Growth inhibition of human U251 cells after 48 hrs by SRB assay; format: functional; conditions: U-251, 48 h; in short: as §2
[4] = Displacement of [3H]1,3-di-otolylguanidine from sigma 2 receptor in rat cerebral cortex membranes; format: cell membranes, Membrane
In short: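 Rat cerebral cortex membranes incubated with 5 nM [3H]DTG plus 300 nM (+)-pentazocine to mask σ1 sites, together with a range of test concentrations, 2 h at 22 °C in Tris-HCl, pH 7.4. Nonspecific binding defined with 10 μM haloperidol.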

[5] = molecular target: Sigma non-opioid intracellular receptor 1 (Homo sapiens, UniProt Q99720); assay: Displacement of [3H]-(+)-pentazocine from sigma 1 receptor in human Jurkat cell membrane; format: cell membranes
In short: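 Jurkat cell membranes incubated with 8 nM [3H](+)-pentazocine and a range of test concentrations for 2 h at 22 °C in Tris-HCl buffer, pH 7.4. Nonspecific binding defined with 10 μM haloperidol. Run in triplicate.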

[6] = test system: BXPC-3; assay: Antitumor activity against human BxPC3 cells xenografted in SCID mouse assessed as tumor growth inhibition at 50 mg/kg, ip administered 3 consecutives days per week for one cycle relative to control; format: functional; conditions: BXPC-3, ip, route intraperitoneal, read-out: TGI
[7] = test system: BXPC-3; assay: Antitumor activity against human BxPC3 cells xenografted in SCID mouse assessed as tumor growth inhibition at 40 mg/kg, ip administered 3 consecutives days per week for three cycles measured after 3 cycles relative to control; format: functional; conditions: BXPC-3, ip, route intraperitoneal, read-out: TGI
In short: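 BxPC3 xenografts were grown in SCID mice from inocula of 10^6 exponentially growing cells, with 10 mice (20 tumors) per group. Treatment started ip once tumors averaged about 100 mm3. The test agent was given in 5% Tween 80 and gemcitabine in water for injection. Tumor volume was measured by caliper twice weekly and %ΔT/ΔC was computed; two-tailed Student's t test.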

[8] = test system: PC-3; assay: Induction of apoptosis in human PC3 cells assessed as cleaved caspase3 containing cells at 15 uM by antibody-based FACS analysis (reference value: 3.2 %); format: functional
[9] = test system: PC-3; assay: Induction of apoptosis in human PC3 cells assessed as cleaved caspase3 containing cells at 50 uM by antibody-based FACS analysis (reference value: 3.2%); format: functional
[10] = test system: PC-3; assay: Induction of apoptosis in human PC3 cells assessed as cleaved caspase3 containing cells at 5 uM by antibody-based FACS analysis (reference value: 3.2 %); format: functional
[11] = test system: IGROV-1; assay: Induction of apoptosis in human IGROV1 cells assessed as cleaved caspase3 containing cells at 5 uM by antibody-based FACS analysis (reference value: 3.9 %); format: functional
[12] = test system: PC-3; assay: Induction of apoptosis in human PC3 cells assessed as total apoptotic death at 50 uM using annexin V/7-AAD by FACS analysis (reference value: 8 %); format: functional
In short: (§3)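 Cells plated 24 h before treatment, then exposed 24 h to 0.5, 5, 15 or 50 μM compound (final DMSO 0.5%); vehicle controls included. Cells scraped and stained with annexin V-FITC and 7-AAD for 15 min on ice in the dark. Flow cytometry with 488 nm excitation, 10,000 gated cells. Early apoptosis was annexin V+/7-AAD−, late was annexin V+/7-AAD+.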

[13] = test system: PC-3; assay: Induction of apoptosis in human PC3 cells assessed as late apoptosis at 0.5 uM using annexin V/7-AAD by FACS analysis (reference value: 3 %); format: functional
[14] = test system: IGROV-1; assay: Induction of apoptosis in human IGROV1 cells assessed as total apoptotic death at 0.5 uM using annexin V/7-AAD by FACS analysis (reference value: 13 %); format: functional; in short: as §3
[15] = test system: IGROV-1; assay: Induction of apoptosis in human IGROV1 cells assessed as healthy cells at 5 uM using annexin V/7-AAD by FACS analysis (reference value: 86 %); format: functional
[16] = test system: BXPC-3; assay: Induction of apoptosis in human BxPC3 cells assessed as late apoptosis at 5 uM using annexin V/7-AAD by FACS analysis (reference value: 9 %); format: functional
[17] = test system: BXPC-3; assay: Induction of apoptosis in human BxPC3 cells assessed as early apoptosis at 0.5 uM using annexin V/7-AAD by FACS analysis (reference value: 9 %); format: functional
[18] = test system: BXPC-3; assay: Induction of apoptosis in human BxPC3 cells assessed as healthy cells at 15 uM using annexin V/7-AAD by FACS analysis (reference value: 79 %); format: functional
[19] = test system: PC-3; assay: Cell cycle arrest in human PC3 cells assessed as accumulation at >G2/M phase at 15 uM after 24 hrs using propidium iodide staining by FACS analysis (reference value: 6 %); format: functional
[20] = test system: PC-3; assay: Cell cycle arrest in human PC3 cells assessed as accumulation at >G2/M phase at 5 uM after 24 hrs using propidium iodide staining by FACS analysis (reference value: 6 %); format: functional
[21] = test system: PC-3; assay: Cell cycle arrest in human PC3 cells assessed as accumulation at S phase at 50 uM after 24 hrs using propidium iodide staining by FACS analysis (reference value: 42 %); format: functional
[22] = test system: PC-3; assay: Cell cycle arrest in human PC3 cells assessed as accumulation at G1 phase at 0.5 uM after 24 hrs using propidium iodide staining by FACS analysis (reference value: 36 %); format: functional
[23] = test system: IGROV-1; assay: Cell cycle arrest in human IGROV1 cells assessed as accumulation at G2 phase at 50 uM after 24 hrs using propidium iodide staining by FACS analysis (reference value: 19 %); format: functional
[24] = test system: IGROV-1; assay: Cell cycle arrest in human IGROV1 cells assessed as accumulation at G2 phase at 0.5 uM after 24 hrs using propidium iodide staining by FACS analysis (reference value: 19 %); format: functional; in short: as §1
[25] = test system: BXPC-3; assay: Cell cycle arrest in human BxPC3 cells assessed as accumulation at >G2/M phase at 0.5 uM after 24 hrs using propidium iodide staining by FACS analysis (reference value: 6 %); format: functional; in short: as §1
[26] = read-out: LC50 (the source's name)

Sequence of Sigma non-opioid intracellular receptor 1 (Q99720 whole entry): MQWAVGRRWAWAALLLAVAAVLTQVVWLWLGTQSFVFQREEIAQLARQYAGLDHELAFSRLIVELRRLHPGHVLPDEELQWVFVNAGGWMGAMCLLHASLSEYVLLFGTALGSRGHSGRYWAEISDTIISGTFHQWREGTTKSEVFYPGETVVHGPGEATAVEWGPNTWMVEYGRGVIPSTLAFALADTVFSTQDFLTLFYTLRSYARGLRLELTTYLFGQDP

## CN1CCN(CCCc2ccc(C(c3ccccc3)C34CC5CC(CC(C5)C3)C4)cc2)CC1 (centres undefined)
[1]
  Activity: 8%
[2]
  GI50: 9390 nM
  TGI: 40100 nM
[2]; [26]
  CC50: 72.6 nM
[3]
  GI50: 3620 nM
  TGI: 5930 nM
[3]; [26]
  CC50: 8.24 nM
[4]
  IC50: 85 nM
[5]
  IC50: 48.1 nM
[6]
  inhibition in vivo at 50 mg/kg: 41.6%
[7]
  inhibition in vivo at 40 mg/kg: 21.8%
[8]
  Activity: 2.5%
[9]
  Activity: 4%
[10]
  Activity: 2%
[11]
  Activity: 12.6%
[12]
  Activity: 23%
[13]
  Activity: 1%
[14]
  Activity: 11%
[15]
  Activity: 83%
[16]
  Activity: 10%
[17]
  Activity: 10%
[18]
  Activity: 35%
[19]
  Activity: 7%
[20]
  Activity: 6%
[21]
  Activity: 31%
[22]
  Activity: 34%
[23]
  Activity: 10%
[24]
  Activity: 23%
[25]
  Activity: 7%

— ChEMBL document CHEMBL2202989, “New adamantane phenylalkylamines with σ-receptor binding affinity and anticancer activity, associated with putative antagonism of neuropathic pain” (J Med Chem, 2012)
